The sample as a whole holds a higher share of hits than the screen did.
DAT uptake mod: changed hDAT dopamine uptake under cocaine IC80, either direction, primary screen, cocaine antagonist project, cell-based, LLC-PK1 hDAT, [14C]-dopamine uptake, MLSMR; Sodium-dependent dopamine transporter (Homo sapiens), Q01959; LLC-PK1 hDAT cells, [14C]-dopamine uptake with cocaine IC80; actives deviate in either direction; B-score at 10 µM; 110,000 tested, 1.3% active;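 active = Z score or B-score, a plate-position-corrected score, falls beyond the plate's 99.7% confidence bounds, in either direction; inactive = both scores lie inside the 99.7% bounds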;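 note: scored against the spread of the other compound wells on the same plate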
Calb biofilm kill: clotrimazole potentiators killing Candida biofilms, primary screen, with clotrimazole, Alamar Blue | C. albicans biofilm + clotrimazole | inhibition, % at 6 µM | 85,000 tested, 0.14% active | AID 834, 2007;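 active = inhibition above 20%; inactive = inhibition below 20%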;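 note: preformed 24 hr biofilms exposed to compound for 48 hr; 0% = biofilm without compound and 100% = blank killed by clotrimazole plus chlorhexidine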
AP complement: alternative complement pathway inhibitors, primary screen, biochemical, ELISA, human serum, orthogonally pooled compounds. LPS-coated ELISA, C3 deposition; tested in compound mixtures. inhibition, % at 5 µM. 62,000 tested, 0.08% active;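 active = inhibition above 30% in each of the two pooled mixtures holding the compound, so the lower value exceeds 30%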;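 note: 0% = serum in Mg-EGTA without compound and 100% = EDTA serum blank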
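Medium: diluted human serum in Mg2+-EGTA GVB++. Assay system: human serum complement alternative pathway, C3 deposition onto LPS. Also added: Plate-bound LPS. Technique: Anti-C3 ELISA, OD 450 nm. Measure: percent inhibition. Incubation: 1 h at 37 °C. Dosing: 5 µM each compound, pools of ten, 50 µM per pool.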
D1 allo mod: D1 CRE-luciferase signal change, two-sided – cell-based, HEK293 D1, dopamine EC30, D1 allosteric modulator project, primary screen; dopamine EC30 potentiation; actives deviate in either direction; B-score at 10 µM; 58,000 tested, 5.9% active; AID 641, 2007;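 active = luminescence count or its row- and column-corrected plate score outside the 99.7% band of the plate's sample wells, on either side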
Target sequence (P21728 whole entry, looked up): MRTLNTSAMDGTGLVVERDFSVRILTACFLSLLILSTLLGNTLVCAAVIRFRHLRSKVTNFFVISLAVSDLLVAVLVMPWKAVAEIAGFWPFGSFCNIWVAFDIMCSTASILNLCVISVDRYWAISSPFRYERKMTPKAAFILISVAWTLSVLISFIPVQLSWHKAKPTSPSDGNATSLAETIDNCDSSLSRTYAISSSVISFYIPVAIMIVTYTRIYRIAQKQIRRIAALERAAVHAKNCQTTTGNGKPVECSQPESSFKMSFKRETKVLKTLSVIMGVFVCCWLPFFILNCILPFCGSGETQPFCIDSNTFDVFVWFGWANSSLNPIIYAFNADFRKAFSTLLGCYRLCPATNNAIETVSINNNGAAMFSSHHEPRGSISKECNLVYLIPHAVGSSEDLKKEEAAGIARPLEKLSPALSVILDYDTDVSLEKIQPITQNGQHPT
MMP13 inh: human MMP13 inhibitors, primary screen, biochemical, FRET peptide cleavage; 65,000 tested, 0.07% active; AID 570, 2006; inhibition, % at 4 µM; MMP-13 fTHP FRET cleavage, Mca fluorescence; Collagenase 3 (Homo sapiens), P45452;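 active = inhibition above the mean of compound-free control plate wells plus 3 SD, cut at about 14% in these data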;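 note: 0% = DMSO wells and 100% = wells with reference MMP-13 inhibitor after basal subtraction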
Active calls of the source: *; · = no result given.

SMILES | DAT uptake mod | Calb biofilm kill | AP complement | D1 allo mod | MMP13 inh
Cc1csc(-c2cnn(-c3ccccc3)c2NC(=O)c2cccc(C(F)(F)F)c2)n1 | -0.53 | · | · | · | ·
CCCCC(=O)Nc1ccc(NC(=O)CCCC)nc1 | -0.71 | 6 | 69* | · | 2
COC(=O)c1ccc(Cl)c(NC(=O)c2ccc(-c3ccccc3)cc2)c1 | -1.2 | · | · | · | ·
COc1cccc(CNC(=O)CCS(=O)(=O)c2cccs2)c1 | -0.3 | 3 | · | · | ·
O=C(Cc1ccccc1)NC(Nc1ccccc1)C(Cl)(Cl)Cl (stereo unspecified) | -1.7 | · | · | · | ·
O=C(c1cccn2c(=O)c3ccccc3nc12)N1CCN(Cc2ccc3c(c2)OCO3)CC1 | 3.2* | 1 | 15 | -0.54 | -28
Cc1cc(C)n(C(=O)c2cccc(S(=O)(=O)N3CCOCC3)c2)n1 | -8.3* | 5 | -24 | -0.26 | 4
CCN(CC)c1ccc(NC(=O)c2ccccc2F)cc1 | 1 | -1 | 6 | -5* | 1
CC(C)(C)NC(=O)CSC(=Nc1cccc(F)c1)NC#N | -0.85 | 3 | · | · | ·
COCc1nnc(NC(=O)c2ccc(NC(=O)C(C)C)cc2)s1 | -1.2 | · | 8 | -0.15 | 15*
CCn1c(SCC(=O)Nc2cc(C)on2)nc2sc(C)c(C)c2c1=O | · | 2 | 1 | 6.9* | -13
Cc1cc(C(=O)Nc2nc3c(s2)CCCC3)no1 | 0.25 | 3 | 8 | -3.8* | -16
CCOC(=O)c1ccc(NC(=O)Nc2c(C)nn(C)c2C)cc1 | 0.59 | 5 | 7 | -0.12 | 1
Cc1ccc(N2CC(C(=O)Nc3nccs3)CC2=O)cc1 (stereo unspecified) | 0.037 | 5 | 11 | -7.4* | -6
CCC(c1ccccc1)c1nc(-c2ccccn2)no1 (stereo unspecified) | 0.78 | 5 | 7 | -7.1* | 3
CC(C)Oc1ccc(N2CC(C(=O)Nc3ccc(N4CCOCC4)cc3)CC2=O)cc1 (stereo unspecified) | -1.2 | 2 | · | · | ·
COc1ccc(C2CC(=O)c3c([nH]c(C(=O)OC(C)C)c3C)C2)cc1OC (stereo unspecified) | · | 11 | 7 | -1.1 | 5
COc1ccc(-n2ncc3c(NCC(C)C)ncnc32)cc1 | 0.49 | · | 11 | -4.2* | -31
O=C(c1cccs1)N(Cc1ccco1)c1nc(-c2ccc(F)cc2)cs1 | -0.29 | 4 | · | · | ·
Cc1ccc(OCCn2cc(/C(N)=N/O)c3ccccc32)cc1C | 0.11 | 10 | 2 | -3.1* | -2
COc1ccc(CCNC(=O)COc2ccc(S(=O)(=O)NC3CCCCC3)cc2Cl)cc1 | -1 | · | · | · | ·
Cc1[nH]c2ccccc2c1SCc1ccccc1 | -2.7* | · | · | · | ·
O=C(NC(NC(=S)Nc1ccccc1C(=O)O)C(Cl)(Cl)Cl)c1cccc([N+](=O)[O-])c1 (stereo unspecified) | -7.4* | · | · | · | ·
CCOc1ccc(NC(=O)c2cc3cc4ccc(OC)cc4nc3o2)cc1 | 0.0018 | 58* | · | · | ·
O=S(=O)(Nc1ccc(O)c(CN2CCCCC2)c1)c1ccccc1 | 1.6* | 9 | -3 | 0.035 | 2
SMILES | DAT uptake mod | Calb biofilm kill | AP complement | D1 allo mod | MMP13 inh
O=C(Nc1ccsc1C(=O)NC1CCCCC1)c1ccc(F)cc1 | -0.53 | · | · | · | ·
C[C@H]1CCC[C@@]2(O[C@@H](CCO)C[C@@H](O)[C@@H]2O)O1 | -0.22 | · | · | · | ·
Cc1nc2c(-c3ccccc3)c(C)nn2c(C)c1CCC(=O)NCc1ccco1 | -0.41 | 2 | 15 | -5.2* | 5
COc1ccccc1NC(=O)Cn1cnc2sc(C(=O)NCc3ccco3)c(C)c2c1=O | 1.9* | 7 | -3 | -0.21 | 2
CCCC(=O)NC(=S)Nc1c(C)cc(Br)cc1C | -0.68 | · | · | · | ·
CC(=O)c1ccccc1OCCCN1CCCCC1 | 0.25 | 1 | -1 | -4.4* | -7
CC(OC(=O)C1CCN(S(=O)(=O)c2ccc(Cl)cc2)CC1)C(=O)N1CCc2ccccc21 (stereo unspecified) | -0.33 | -3 | · | · | ·
COc1ccc(NC(C)=O)cc1NC(=O)CN1CCN(C(=O)c2ccco2)CC1 | 2 | · | · | · | ·
COC(=O)Cc1cc(=O)[nH]c(/N=C(\N)Nc2ccccc2C)n1 | 0.9 | 2 | · | · | ·
